Tests used:
Type in all cases: functional
Mus musculus [1] = test: Percent increase in median life span of BDF1 mice with Colon 26 at dose 6.2 mg/kg administered intraperitoneally; 1, 5, 9 days of ip treatment relative to tumor inoculation; settings: BDF1, Colon 26, ip, 216 h, route intraperitoneal
Mus musculus [2] = organism: Mus musculus; test: Cures is the number of survivors of the total treated mice (10) with Colon 26, at 60 days.
Mus musculus [3] = test: Percent increase in median life span of BDF1 mice with L-1210 leukemia at dose 6.2 mg/kg administered intraperitoneally; 1, 5, 9 days of ip treatment relative to tumor inoculation; settings: BDF1, L1210, ip, 216 h, route intraperitoneal
Summary of the method: (§1)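 BDF1 or CDF1 mice given 10^6 ascitic leukemia cells ip, then dosed ip on days 1, 5 and 9. Read-out is percent increase in life span versus untreated controls. Cures were scored as survivors/total at 30 days; when cures reached 50% or more, the run was extended until a specific ILS could be calculated. T/C ≥125% counted as significant.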

Mus musculus [4] = organism: Mus musculus; test: Cures is the number of survivors of the total treated mice (6) with L-1210 leukemia, at 30 days.
Mus musculus [5] = test: Percent increase in median life span of BDF1 mice with B-16 melanoma at dose 3 mg/kg administered intraperitoneally; range 116-129%, 1-9 days of ip treatment relative to tumor inoculation; settings: BDF1, B16, ip, route intraperitoneal
Summary of the method: (§2)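 BDF1 mice were implanted ip with a homogenate from 0.05 g of B-16 melanoma. Ip dosing ran on days 1-9, starting 24 h after implant, in dose-response studies following NCI protocols. The read-out was percent increase in life span (ILS). T/C ≥125% was taken as significant.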

Mus musculus [6] = test: Percent increase in median life span of BDF1 mice with P-388 leukemia at dose 6.25 mg/kg administered intraperitoneally; 1, 5, 9 days of ip treatment relative to tumor inoculation; settings: BDF1, P388, ip, 216 h, route intraperitoneal; summary of the method: as §1
Mus musculus [7] = organism: Mus musculus; test: Cures is the number of survivors of the total treated mice (10) with advanced B-16 melanoma, at 30 days.
Mus musculus [8] = test: Percent increase in median life span of BDF1 mice with advanced B-16 melanoma at dose 6.2 mg/kg administered intraperitoneally; 5, 9, 13 days of ip treatment relative to tumor inoculation; settings: B16, ip, 312 h, route intraperitoneal
Mus musculus [9] = organism: Mus musculus; test: Cures is the number of survivors of the total treated mice (18) with P-388 leukemia, at 30 days.
Summary of the method: (§3)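 BDF1 or CDF1 mice given 10^6 ascitic P-388 leukemia cells ip, then treated ip on days 1, 5 and 9. Cures are survivors over total treated at 30 days.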

Mus musculus [10] = organism: Mus musculus; test: Cures is the number of survivors of the total treated mice (20) with B-16 melanoma, at 60 days.
Summary of the method: (§4)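 BDF1 mice were implanted ip with a homogenate from 0.05 g of B-16 melanoma and dosed ip on days 1-9. Cures are survivors over total at 60 days.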

Mus musculus [11] = organism: Mus musculus; test: Anticancer activity measured as the number of survivors of the total treated mice with P-388 leukemia at 30 days.; summary of the method: as §3
Mus musculus [12] = test: Percent increase in median life span of BDF1 mice with B-16 melanoma at dose 50 mg/kg administered intraperitoneally; settings: BDF1, B16, ip, route intraperitoneal; summary of the method: as §2
Mus musculus [13] = test: Percent increase in median life span of BDF1 mice with P-388 leukemia at dose 100 mg/kg administered intraperitoneally; settings: BDF1, P388, ip, route intraperitoneal
Mus musculus [14] = organism: Mus musculus; test: Number of survivors of the total treated mice with B-16 melanoma, at 60 days.; summary of the method: as §4
Mus musculus [15] = test: Percent increase in median life span of BDF1 mice with P-388 leukemia at dose 6.25 mg/kg administered intraperitoneally; settings: BDF1, P388, ip, route intraperitoneal
Mus musculus [16] = organism: Mus musculus; test: Cures is the number of survivors of the total treated mice (6) with P-388 leukemia, at 30 days.; summary of the method: as §3
Mus musculus [17] = test: Percent increase in median life span of BDF1 mice with B-16 melanoma at dose 3 mg/kg administered intraperitoneally; settings: BDF1, B16, ip, route intraperitoneal; summary of the method: as §2
Mus musculus [18] = test: Percent increase in median life span of BDF1 mice with P-388 leukemia at dose 25 mg/kg administered intraperitoneally; settings: BDF1, P388, ip, route intraperitoneal
Mus musculus [19] = organism: Mus musculus; test: Cures is the number of survivors of the total treated mice (10) with B-16 melanoma, at 60 days.; summary of the method: as §4
Mus musculus [20] = test: Percent increase in median life span of BDF1 mice with P-388 leukemia at dose 3.1 mg/kg administered intraperitoneally; settings: BDF1, P388, ip, route intraperitoneal
Mus musculus [21] = test: Percent increase in median life span of BDF1 mice with B-16 melanoma at dose 3.1 mg/kg administered intraperitoneally; settings: BDF1, B16, ip, route intraperitoneal; summary of the method: as §2
Mus musculus [22] = test: Percent increase in median life span of BDF1 mice with B-16 melanoma at dose 6.00 mg/kg administered intraperitoneally; settings: BDF1, B16, ip, route intraperitoneal; summary of the method: as §2
Mus musculus [23] = test: Percent increase in median life span of BDF1 mice with B-16 melanoma at dose 1.5 mg/kg administered intraperitoneally; settings: BDF1, B16, ip, route intraperitoneal; summary of the method: as §2

Compound	Cures (Mus musculus [11])	ILS at 100 mg/kg (Mus musculus [13])	Cures (Mus musculus [14])	ILS at 6.25 mg/kg (Mus musculus [15])	Cures (Mus musculus [16])	ILS at 3 mg/kg (Mus musculus [17])	also measured
CN(C)C(=N)N/N=C/c1c2ccccc2c(/C=N/N=C(\N)N(C)C)c2ccccc12							ILS at 6.2 mg/kg (Mus musculus [1]): 167%; Cures (Mus musculus [2]): 1; ILS at 6.2 mg/kg (Mus musculus [3]): 100%; Cures (Mus musculus [4]): 0; ILS at 3 mg/kg (Mus musculus [5]): 125%; ILS at 6.25 mg/kg (Mus musculus [6]): 103%; Cures (Mus musculus [7]): 2; ILS at 6.2 mg/kg (Mus musculus [8]): 41%; Cures (Mus musculus [9]): 3; Cures (Mus musculus [10]): 2
Cl.Cl.S=C(NCCCN1CCOCC1)N/N=C/c1c2ccccc2c(/C=N/NC(=S)NCCCN2CCOCC2)c2ccccc12	0	53%	0				ILS at 50 mg/kg (Mus musculus [12]): 75%
CN(/N=C/c1c2ccccc2c(/C=N/N(C)C2=NCCN2)c2ccccc12)C1=NCCN1			0	124%	1	95%	
Cl.Cl.N=C(N)N/N=C/c1c2ccccc2c(/C=N/N=C(N)N)c2ccccc12			0		3	67%	ILS at 25 mg/kg (Mus musculus [18]): 132%
Cl.Cl.Fc1cccc2c(/C=N/NC3=NCCN3)c3c(F)cccc3c(/C=N/NC3=NCCN3)c12		140%			1		Cures (Mus musculus [19]): 5; ILS at 50 mg/kg (Mus musculus [12]): 194%
C/N=C(\NC)N/N=C/c1c2ccccc2c(/C=N/N/C(=N/C)NC)c2ccccc12			0	118%	1	111%	
Cl.Cl.Fc1cccc2c(/C=N/NC3=NCCN3)c3ccccc3c(/C=N/NC3=NCCN3)c12	0						ILS at 3.1 mg/kg (Mus musculus [20]): 115%; ILS at 3.1 mg/kg (Mus musculus [21]): 100%; Cures (Mus musculus [19]): 1
CN(C)CCC/N=C(\S)N/N=C/c1c2ccccc2c(/C=N/N/C(S)=N/CCCN(C)C)c2ccccc12.Cl.Cl	0		0	100%			ILS at 6 mg/kg (Mus musculus [22]): 77%
CC(C)N(CC/N=C(\S)N/N=C/c1c2ccccc2c(/C=N/N/C(S)=N/CCN(C(C)C)C(C)C)c2ccccc12)C(C)C.Cl.Cl	0	53%					
CN1CCCN=C1N/N=C/c1c2ccccc2c(/C=N/NC2=NCCCN2C)c2ccccc12.Cl.Cl			0	148%	1		ILS at 1.5 mg/kg (Mus musculus [23]): 80%
